What was measured:
Format in all cases: functional, cell-based
[1] = target: T1, Sphingosine 1-phosphate receptor 3 (Homo sapiens, UniProt Q99500); assay: Antagonist activity against human S1P3 receptor assessed as inhibition of S1P-induced intracellular calcium mobilization in CHO-K1 cells
In short: (§1)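 CHO-K1 cells stably transfected with the S1P1, S1P2 or S1P3 receptor, grown in Ham's F12K with G418 (200 µg/mL). Cells plated at 20 000/well in Ham's medium with 1% FBS for 24 h at 37 °C, washed, then held in Ham's medium for a further 24 h. Cells are washed with HBSS containing sulfinpyrazone (0.25 mmol/L) and loaded with Fura-2.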

[2] = target: Sphingosine 1-phosphate receptor 2 (Homo sapiens) (UniProt O95136); assay: Antagonist activity against human S1P2 receptor assessed as inhibition of S1P-induced intracellular calcium mobilization in CHO-K1 cells at 10 uM; in short: as §1
[3] = target: T2, Sphingosine 1-phosphate receptor 1 (Homo sapiens, UniProt P21453); assay: Antagonist activity against human S1P1 receptor assessed as inhibition of S1P-induced intracellular calcium mobilization in CHO-K1 cells; in short: as §1
[4] = target: T2, Sphingosine 1-phosphate receptor 1; assay: Activity at human S1P1 receptor assessed as inhibition of S1P-induced intracellular calcium mobilization in CHO-K1 cells at 10 uM; in short: as §1
[5] = target: T1, Sphingosine 1-phosphate receptor 3; assay: Antagonist activity against human S1P3 receptor assessed as inhibition of S1P-induced intracellular calcium mobilization in CHO-K1 cells at 10 uM; in short: as §1

Sequence of Sphingosine 1-phosphate receptor 2 (Homo sapiens) (O95136 whole entry): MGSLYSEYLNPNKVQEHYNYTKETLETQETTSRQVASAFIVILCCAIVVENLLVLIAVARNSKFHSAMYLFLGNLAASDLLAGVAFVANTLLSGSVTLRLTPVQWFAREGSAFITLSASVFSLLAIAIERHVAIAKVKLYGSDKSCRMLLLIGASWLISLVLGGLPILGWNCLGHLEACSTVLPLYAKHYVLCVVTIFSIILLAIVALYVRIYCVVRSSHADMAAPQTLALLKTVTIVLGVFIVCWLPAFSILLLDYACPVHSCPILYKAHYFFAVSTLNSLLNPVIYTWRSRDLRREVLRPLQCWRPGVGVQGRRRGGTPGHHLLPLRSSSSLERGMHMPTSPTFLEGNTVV
T2 sequence (P21453 whole entry): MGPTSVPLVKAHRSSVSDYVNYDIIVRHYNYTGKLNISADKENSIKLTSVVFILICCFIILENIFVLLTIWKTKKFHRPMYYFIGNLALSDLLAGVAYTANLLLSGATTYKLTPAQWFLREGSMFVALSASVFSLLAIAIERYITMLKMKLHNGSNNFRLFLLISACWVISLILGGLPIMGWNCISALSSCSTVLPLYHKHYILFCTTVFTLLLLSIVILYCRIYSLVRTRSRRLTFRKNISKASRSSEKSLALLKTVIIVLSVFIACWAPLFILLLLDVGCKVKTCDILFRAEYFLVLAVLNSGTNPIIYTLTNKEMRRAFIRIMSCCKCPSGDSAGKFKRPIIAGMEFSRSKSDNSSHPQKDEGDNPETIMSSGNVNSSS
T1 sequence (Q99500 whole entry): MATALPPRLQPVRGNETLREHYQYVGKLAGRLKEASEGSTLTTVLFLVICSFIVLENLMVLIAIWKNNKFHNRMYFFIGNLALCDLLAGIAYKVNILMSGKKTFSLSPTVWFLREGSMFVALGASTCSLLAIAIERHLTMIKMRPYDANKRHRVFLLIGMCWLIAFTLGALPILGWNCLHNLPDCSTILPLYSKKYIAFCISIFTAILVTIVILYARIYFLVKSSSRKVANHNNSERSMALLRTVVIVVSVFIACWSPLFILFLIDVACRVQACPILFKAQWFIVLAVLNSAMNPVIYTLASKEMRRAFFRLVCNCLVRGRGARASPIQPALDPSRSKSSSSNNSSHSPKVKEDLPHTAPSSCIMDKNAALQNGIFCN

SMILES	IC50 [1] [µM]	inhibition [2] [%]	inhibition [4] [%]	further results
COc1ccc(C2N[C@H](C(=O)O)CS2)cc1COc1c(C)cc(Cl)cc1C(C)C (some centres not stated)	> 20			
CCCCCCCCOc1ccc(/C(=N\NS(=O)(=O)c2cc(C(=O)O)cc(C(=O)O)c2)c2ccccc2)cc1OC	13.2	14	32.9	
CCCCCCCCCCC1N[C@H](C(=O)O)CS1 (some centres not stated)	15.7			
CCCCCCCCCCCCCCCCOc1ccc(/C(=N/NS(=O)(=O)c2cccc(C(=O)O)c2)c2ccccc2)cc1OC		-0.1	34.8	HI [5]: 34.4%
CCCCOc1ccc(/C(=N/NS(=O)(=O)c2cc(C(=O)O)cc(C(=O)O)c2)c2ccccc2)cc1OC		6.2	24.2	inhibition [5]: 6.7%
CCCCCCCCCCCCCCCCOc1ccc(/C(=N\NS(=O)(=O)c2cccc(C(=O)O)c2)c2ccccc2)cc1OC		-8.7	1	inhibition [5]: 8.3%
CCCCCCCCCc1cccc(C2N[C@H](C(=O)O)CS2)c1 (some centres not stated)	> 20			
CCCCCCCCCCCCCC1N[C@H](C(=O)O)CS1 (some centres not stated)				inhibition [5]: < 10%

Continued, in another order:

IC50 [1] [µM]	inhibition [2] [%]	inhibition [4] [%]	SMILES	further results
11.6			CCCCCCCCCCCC1N[C@H](C(=O)O)CS1 (some centres not stated)	
4.6			CCCCCCCCCCCCCCCCCNc1ccc(C(=O)CC(=O)Cc2cc(C(=O)O)ccc2Oc2cc(C(=O)O)cc(C(=O)O)c2)cc1	
2.96	40.9		CCCCCCCCCCCCCCCCOc1ccc(/C(=N/NS(=O)(=O)c2cc(C(=O)O)cc(C(=O)O)c2)c2ccccc2)cc1OC	IC50 [3]: 6.64 µM
9.74	20.5	17.2	CCCCCCCCCCCCCCCCOc1ccc(/C(=N/NS(=O)(=O)c2cc(C(=O)O)cc(C(=O)O)c2)c2ccccc2)cc1	
13			CCCCCCCc1ccc(C2N[C@H](C(=O)O)CS2)cc1 (some centres not stated)	
9.7			CCCCCCCc1cccc(C2N[C@H](C(=O)O)CS2)c1 (some centres not stated)	
3.57	9.5		CCCCCCCCCCCCCCCCOc1ccc(/C(=N\NS(=O)(=O)c2cc(C(=O)O)cc(C(=O)O)c2)c2ccccc2)cc1OC	IC50 [3]: 4.28 µM
3.59			CCCCCCCCCCCCCCCCCC(=O)Nc1ccc(C(=O)CC(=O)Cc2cc(C(=O)O)ccc2Oc2cc(C(=O)O)cc(C(=O)O)c2)cc1	
3.44	35.9		CCCCCCCCCCCCCCCCOc1ccc(/C(=N/NS(=O)(=O)c2cc(C(=O)O)cc(C(=O)O)c2)N2CCCCC2)cc1OC	IC50 [3]: 6.18 µM
11.4	-4.6	12.7	CCCCCCCCOc1ccc(/C(=N/NS(=O)(=O)c2cc(C(=O)O)cc(C(=O)O)c2)c2ccccc2)cc1OC	
8.75			CCCCCCCCCCCCCCCCOc1ccc(S(=O)(=O)O)cc1C(=O)O	

Source: ChEMBL document CHEMBL1141397, “Pharmacophore-based design of sphingosine 1-phosphate-3 receptor antagonists that include a 3,4-dialkoxybenzophenone scaffold” (J Med Chem, 2007)
